Assay [1] has as its target T1, Histone-lysine N-methyltransferase EHMT2 (Homo sapiens, UniProt Q96KQ7).
T1 sequence (Q96KQ7 whole entry): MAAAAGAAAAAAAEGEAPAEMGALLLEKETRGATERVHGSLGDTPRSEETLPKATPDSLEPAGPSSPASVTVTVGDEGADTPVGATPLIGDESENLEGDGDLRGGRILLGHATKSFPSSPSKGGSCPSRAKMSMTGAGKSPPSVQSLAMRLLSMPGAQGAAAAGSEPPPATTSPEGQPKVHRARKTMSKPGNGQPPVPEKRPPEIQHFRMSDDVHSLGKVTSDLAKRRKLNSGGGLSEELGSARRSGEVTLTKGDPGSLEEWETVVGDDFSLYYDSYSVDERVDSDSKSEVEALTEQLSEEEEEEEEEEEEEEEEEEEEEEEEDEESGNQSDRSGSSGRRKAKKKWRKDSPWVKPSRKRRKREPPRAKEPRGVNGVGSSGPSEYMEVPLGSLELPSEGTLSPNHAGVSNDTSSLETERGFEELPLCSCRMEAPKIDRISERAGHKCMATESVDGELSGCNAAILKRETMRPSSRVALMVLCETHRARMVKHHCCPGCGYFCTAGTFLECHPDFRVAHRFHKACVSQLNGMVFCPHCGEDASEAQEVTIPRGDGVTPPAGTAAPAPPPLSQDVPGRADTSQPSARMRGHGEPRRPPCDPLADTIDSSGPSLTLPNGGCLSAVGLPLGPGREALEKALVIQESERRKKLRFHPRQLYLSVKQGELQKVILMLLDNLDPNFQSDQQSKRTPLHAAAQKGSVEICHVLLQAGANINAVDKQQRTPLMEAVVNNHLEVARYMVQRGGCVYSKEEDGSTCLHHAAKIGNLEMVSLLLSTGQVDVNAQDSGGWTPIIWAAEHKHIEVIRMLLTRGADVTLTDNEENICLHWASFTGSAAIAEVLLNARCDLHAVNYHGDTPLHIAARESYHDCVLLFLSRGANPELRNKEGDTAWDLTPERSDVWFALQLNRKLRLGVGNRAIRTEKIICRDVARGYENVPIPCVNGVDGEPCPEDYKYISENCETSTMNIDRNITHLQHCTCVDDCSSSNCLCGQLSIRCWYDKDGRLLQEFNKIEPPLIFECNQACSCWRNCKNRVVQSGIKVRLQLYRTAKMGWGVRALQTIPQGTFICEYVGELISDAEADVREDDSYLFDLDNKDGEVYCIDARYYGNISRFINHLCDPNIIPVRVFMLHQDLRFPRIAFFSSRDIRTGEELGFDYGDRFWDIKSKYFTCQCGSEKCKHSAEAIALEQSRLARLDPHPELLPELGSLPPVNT
Nature of the assay: Inhibition of HMT-G9a using S-adenosylmethionine and biotinylated H3 peptide after 1 hr. An outline of the steps:
(§1)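 GST-G9a (200 ng) or His-Set7/9 (931 ng) with BSA preincubated with compound (DMSO) in Tris-HCl pH 8.5 buffer with MgCl₂, KCl, 2-mercaptoethanol, sucrose, 1 h rt; then SAM (50 ng) and biotinylated H3 peptide (50 ng), 37 °C 2 h, boiled. Captured on streptavidin plate; G9a: anti-methylated-lysine antibody, Set7/9: anti-dimethyl-H3K4 antibody; HRP secondary, TMB, A650.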

Assay [2] addresses T2, Histone-lysine N-methyltransferase SETD7 (Homo sapiens) (UniProt Q8WTS6).
T2 sequence (whole entry): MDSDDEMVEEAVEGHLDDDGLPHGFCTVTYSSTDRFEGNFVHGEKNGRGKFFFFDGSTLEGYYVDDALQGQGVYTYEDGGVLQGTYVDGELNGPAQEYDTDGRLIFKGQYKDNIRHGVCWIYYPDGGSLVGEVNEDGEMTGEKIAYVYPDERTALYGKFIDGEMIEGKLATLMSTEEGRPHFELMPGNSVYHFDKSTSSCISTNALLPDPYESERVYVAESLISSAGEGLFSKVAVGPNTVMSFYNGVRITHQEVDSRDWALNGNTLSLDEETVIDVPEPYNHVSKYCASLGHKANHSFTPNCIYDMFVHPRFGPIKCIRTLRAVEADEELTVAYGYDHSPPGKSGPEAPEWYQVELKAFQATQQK
In words: Inhibition of HMT-set7/9 using S-adenosylmethionine and biotinylated H3 peptide at 100 uM after 1 hr. Summed up:
as §1

In another assay the test system is P388. In words: Cytotoxicity against mouse P388 cells after 96 hrs by MTT assay. The format is functional, cell-based. As to conditions: P388, 96 h. An outline of the steps:
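P388 cells grown in RPMI-1640 with 10% FBS, kanamycin and 2-hydroxyethyl disulfide at 37 °C, 5% CO2; seeded at 1 × 10⁴ cells/mL, test solution in RPMI-1640 added, 96 h incubation. MTT (1 mg/mL) added for 3 h, cells dissolved in DMSO after centrifugation; IC₅₀ determined.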

Structures are written as SMILES. Calls of active or inactive are those of the source. The rule behind the calls is not given here. Where only a bound is given, the exact number is not on record here.

Take `CN1C(=O)[C@]23CC4=CC=C[C@H](O)[C@H]4N2C(=O)[C@@]1(CO)SS3` [GLIOTOXIN]: the IC50 in assay [1] stood at 6.4 µM; with P388 it was 24 nM. Besides, in assay [2], the inhibition entry was “inactive”.
Consider `CN1C(=O)[C@]23CC4=CC=C[C@H](O)[C@H]4N2C(=O)[C@@]1(CO)SSSS3` [GLIOTOXIN G], for which the IC50 was 2.1 µM in assay [1] and 20 nM with P388. In addition, in assay [2], the inhibition result is “inactive”.
In the same order, the values of `CN1C(=O)[C@]23Cc4cccc(O)c4N2C(=O)[C@@]1(CO)SS3` are 2.6 µM, 56 nM and “inactive”.
In the same order, the values of `C=C1C(=O)N2[C@H]3C(=CC=C[C@@H]3O)C[C@@]2(SC)C(=O)N1C` are over 100 µM, 3400 nM and “inactive”.
Take `CN1C(=O)[C@]23Cc4ccccc4N2C(=O)[C@@]1(CO)SS3`: the IC50 was determined as 55 µM in assay [1] and 58 nM in the assay on P388. Besides, the inhibition result in assay [2] was “inactive”.
In the same order, the values of `CS[C@]1(CO)C(=O)N2[C@H]3C(=CC=C[C@@H]3O)C[C@@]2(SC)C(=O)N1C` [BIS(DETHIO)BIS(METHYLTHIO)GLIOTOXIN] are over 100 µM, 110 nM and “inactive”.
For the compound `CS[C@]1(CO)C(=O)N2c3c(O)cccc3C[C@@]2(SC)C(=O)N1C` [DEHYDROBIS(METHYLTHIO)GLIOTOXIN], the IC50 worked out at 58 µM in assay [1] and 110 nM with P388. The inhibition entry in assay [2] was “inactive”.

A word on the IC50: it is the concentration needed to halve the response being measured. Lower therefore signals greater potency.

For the origin of these results see ChEMBL document CHEMBL1949536, “Gliotoxin analogues from a marine-derived fungus, Penicillium sp., and their cytotoxic and histone methyltransferase inhibitory activities” (J Nat Prod, 2012).
